Assays:
[1] = target: T1, 5-hydroxytryptamine receptor 2A (Homo sapiens, UniProt P28223); assay: Displacement of [3H]INBMeO from human 5HT2A receptor expressed in human A549 cells; type: cell-based
[2] = target: T1, 5-hydroxytryptamine receptor 2A; assay: Displacement of [3H]INBMeO from human 5HT2A receptor expressed in human HEK293 cells; type: cell-based
[3] = target: T1, 5-hydroxytryptamine receptor 2A; assay: Displacement of [3H]ketanserin from human 5HT2A receptor expressed in human HEK293 cells; type: cell-based
[4] = target: T1, 5-hydroxytryptamine receptor 2A; assay: Displacement of [3H]ketanserin from human 5HT2A receptor expressed in human A549 cells; type: cell-based
[5] = target: T1, 5-hydroxytryptamine receptor 2A; assay: Binding affinity to human 5HT2A receptor expressed in human HEK293 cells; type: cell-based; settings: for Bmax: tested as the 3H-labelled form
In short: (§1)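 Incubated 60 min at 25 °C in 50 mM Tris, 4 mM MgCl2, pH 7.4, with 1% BSA. Nonspecific defined by 10 μM cinanserin; filtration and scintillation counting.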

[6] = target: T1, 5-hydroxytryptamine receptor 2A; assay: Binding affinity to human 5HT2A receptor expressed in human A549 cells; type: cell-based; settings: for Bmax: tested as the 3H-labelled form; in short: as §1
[7] = target: Muscarinic acetylcholine receptor M1 (Homo sapiens, UniProt P11229); assay: Binding affinity to muscarinic M1 receptor
[8] = target: 5-hydroxytryptamine receptor 1E (Homo sapiens, UniProt P28566); assay: Binding affinity to 5HT1E receptor
[9] = target: 5-hydroxytryptamine receptor 5A (Homo sapiens, UniProt P47898); assay: Binding affinity to 5HT5A receptor
[10] = target: Sodium-dependent serotonin transporter (Homo sapiens, UniProt P31645); assay: Binding affinity to serotonin uptake transporter
Sequence of Sodium-dependent serotonin transporter (P31645 whole entry): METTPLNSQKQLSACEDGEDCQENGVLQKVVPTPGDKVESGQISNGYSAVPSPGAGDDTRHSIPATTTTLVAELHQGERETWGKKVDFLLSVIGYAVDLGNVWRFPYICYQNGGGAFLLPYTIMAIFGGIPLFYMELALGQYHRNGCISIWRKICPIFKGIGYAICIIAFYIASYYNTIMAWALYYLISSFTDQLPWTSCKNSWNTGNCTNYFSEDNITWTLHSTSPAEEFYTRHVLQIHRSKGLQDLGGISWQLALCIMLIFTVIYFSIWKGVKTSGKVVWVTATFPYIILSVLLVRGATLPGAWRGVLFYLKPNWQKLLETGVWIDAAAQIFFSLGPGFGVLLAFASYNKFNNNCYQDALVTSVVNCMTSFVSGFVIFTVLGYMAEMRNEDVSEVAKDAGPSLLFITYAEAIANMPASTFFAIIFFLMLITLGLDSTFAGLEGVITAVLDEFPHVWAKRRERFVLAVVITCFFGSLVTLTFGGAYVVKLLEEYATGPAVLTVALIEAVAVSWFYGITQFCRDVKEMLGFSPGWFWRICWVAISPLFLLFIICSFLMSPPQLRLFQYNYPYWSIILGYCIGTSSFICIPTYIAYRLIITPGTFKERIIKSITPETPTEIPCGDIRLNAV

[11] = target: D(2) dopamine receptor (Homo sapiens, UniProt P14416); assay: Binding affinity to dopamine D2 receptor
Sequence of D(2) dopamine receptor (P14416 whole entry): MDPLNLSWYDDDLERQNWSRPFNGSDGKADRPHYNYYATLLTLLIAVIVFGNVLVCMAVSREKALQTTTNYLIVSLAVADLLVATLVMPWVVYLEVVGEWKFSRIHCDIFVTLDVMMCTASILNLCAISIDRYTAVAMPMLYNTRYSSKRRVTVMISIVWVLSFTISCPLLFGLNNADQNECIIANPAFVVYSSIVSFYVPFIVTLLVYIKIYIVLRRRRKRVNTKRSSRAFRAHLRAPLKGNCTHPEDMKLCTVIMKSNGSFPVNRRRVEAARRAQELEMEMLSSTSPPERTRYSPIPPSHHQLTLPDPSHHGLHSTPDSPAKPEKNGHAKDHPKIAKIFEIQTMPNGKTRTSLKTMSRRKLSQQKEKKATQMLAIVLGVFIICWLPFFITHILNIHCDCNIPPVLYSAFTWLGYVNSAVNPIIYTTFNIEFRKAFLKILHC

[12] = target: Histamine H1 receptor (Homo sapiens, UniProt P35367); assay: Binding affinity to histamine H1 receptor
Sequence of Histamine H1 receptor (P35367 whole entry): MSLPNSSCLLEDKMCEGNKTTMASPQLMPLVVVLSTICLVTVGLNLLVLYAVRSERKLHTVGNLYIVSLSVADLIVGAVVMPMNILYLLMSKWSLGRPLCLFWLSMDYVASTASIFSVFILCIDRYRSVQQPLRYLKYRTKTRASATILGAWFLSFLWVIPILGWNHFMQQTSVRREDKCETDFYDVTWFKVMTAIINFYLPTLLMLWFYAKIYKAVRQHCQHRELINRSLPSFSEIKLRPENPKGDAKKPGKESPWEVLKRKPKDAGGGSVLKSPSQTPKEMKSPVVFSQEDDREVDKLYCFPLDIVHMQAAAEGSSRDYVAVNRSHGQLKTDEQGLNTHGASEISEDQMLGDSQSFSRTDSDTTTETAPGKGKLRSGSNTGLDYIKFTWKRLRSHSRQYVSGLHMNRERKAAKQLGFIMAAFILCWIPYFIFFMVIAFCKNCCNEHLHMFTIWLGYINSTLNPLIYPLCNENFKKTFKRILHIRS

[13] = target: Alpha-1A adrenergic receptor (Homo sapiens, UniProt P35348); assay: Binding affinity to alpha 1A adrenergic receptor
[14] = target: Muscarinic acetylcholine receptor M4 (Homo sapiens, UniProt P08173); assay: Binding affinity to muscarinic M4 receptor
Sequence of Muscarinic acetylcholine receptor M4 (P08173 whole entry): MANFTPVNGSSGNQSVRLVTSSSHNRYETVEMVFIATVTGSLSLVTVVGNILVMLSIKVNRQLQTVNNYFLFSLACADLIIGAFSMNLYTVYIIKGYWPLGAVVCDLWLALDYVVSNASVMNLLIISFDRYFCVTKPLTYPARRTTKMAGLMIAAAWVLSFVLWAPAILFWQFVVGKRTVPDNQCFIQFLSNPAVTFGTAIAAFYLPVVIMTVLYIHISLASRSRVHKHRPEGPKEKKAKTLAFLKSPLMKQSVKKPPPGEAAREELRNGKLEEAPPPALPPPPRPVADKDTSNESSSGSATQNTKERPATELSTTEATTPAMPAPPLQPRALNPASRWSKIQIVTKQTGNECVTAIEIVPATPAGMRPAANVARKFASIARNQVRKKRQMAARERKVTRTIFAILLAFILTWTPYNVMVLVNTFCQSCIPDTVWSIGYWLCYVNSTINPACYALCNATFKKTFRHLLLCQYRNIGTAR

[15] = target: Sodium-dependent dopamine transporter (Homo sapiens, UniProt Q01959); assay: Binding affinity to dopamine uptake transporter
[16] = target: 5-hydroxytryptamine receptor 7 (Homo sapiens, UniProt P34969); assay: Binding affinity to 5HT7 receptor
[17] = target: Muscarinic acetylcholine receptor M3 (Homo sapiens, UniProt P20309); assay: Binding affinity to muscarinic M3 receptor
Sequence of Muscarinic acetylcholine receptor M3 (P20309 whole entry): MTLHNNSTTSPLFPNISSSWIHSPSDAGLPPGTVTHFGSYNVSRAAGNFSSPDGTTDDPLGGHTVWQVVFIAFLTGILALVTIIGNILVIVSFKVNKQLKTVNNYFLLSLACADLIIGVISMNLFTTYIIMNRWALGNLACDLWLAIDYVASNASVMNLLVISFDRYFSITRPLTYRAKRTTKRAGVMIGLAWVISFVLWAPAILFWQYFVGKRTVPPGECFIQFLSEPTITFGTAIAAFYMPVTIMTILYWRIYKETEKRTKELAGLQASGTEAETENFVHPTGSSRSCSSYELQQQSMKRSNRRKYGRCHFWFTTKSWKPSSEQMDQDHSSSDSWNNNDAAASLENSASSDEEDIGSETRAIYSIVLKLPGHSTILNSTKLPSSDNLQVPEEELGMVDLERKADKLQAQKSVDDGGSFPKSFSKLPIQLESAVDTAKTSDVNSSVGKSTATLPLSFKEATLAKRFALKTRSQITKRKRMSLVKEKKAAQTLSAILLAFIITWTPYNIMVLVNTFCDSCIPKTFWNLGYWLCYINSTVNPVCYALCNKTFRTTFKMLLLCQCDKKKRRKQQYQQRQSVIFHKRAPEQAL

[18] = target: 5-hydroxytryptamine receptor 2C (Homo sapiens, UniProt P28335); assay: Binding affinity to 5HT2C receptor
[19] = target: D(1B) dopamine receptor (Homo sapiens, UniProt P21918); assay: Binding affinity to dopamine D5 receptor
Sequence of D(1B) dopamine receptor (P21918 whole entry): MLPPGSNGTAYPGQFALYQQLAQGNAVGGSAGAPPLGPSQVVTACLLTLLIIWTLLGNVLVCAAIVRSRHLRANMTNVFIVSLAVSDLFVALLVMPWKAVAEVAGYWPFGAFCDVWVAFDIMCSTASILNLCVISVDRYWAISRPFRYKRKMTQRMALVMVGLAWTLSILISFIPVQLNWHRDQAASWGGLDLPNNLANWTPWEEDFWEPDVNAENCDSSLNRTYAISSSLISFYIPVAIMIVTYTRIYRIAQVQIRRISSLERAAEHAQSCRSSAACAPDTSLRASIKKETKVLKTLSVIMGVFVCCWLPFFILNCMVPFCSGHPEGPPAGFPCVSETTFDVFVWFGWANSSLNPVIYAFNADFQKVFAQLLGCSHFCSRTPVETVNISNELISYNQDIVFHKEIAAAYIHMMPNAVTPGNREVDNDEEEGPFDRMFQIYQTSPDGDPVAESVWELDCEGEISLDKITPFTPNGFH

[20] = target: 5-hydroxytryptamine receptor 3A (Homo sapiens, UniProt P46098); assay: Binding affinity to 5HT3 receptor
[21] = target: Mu-type opioid receptor (Homo sapiens, UniProt P35372); assay: Binding affinity to mu opioid receptor
Sequence of Mu-type opioid receptor (P35372 whole entry): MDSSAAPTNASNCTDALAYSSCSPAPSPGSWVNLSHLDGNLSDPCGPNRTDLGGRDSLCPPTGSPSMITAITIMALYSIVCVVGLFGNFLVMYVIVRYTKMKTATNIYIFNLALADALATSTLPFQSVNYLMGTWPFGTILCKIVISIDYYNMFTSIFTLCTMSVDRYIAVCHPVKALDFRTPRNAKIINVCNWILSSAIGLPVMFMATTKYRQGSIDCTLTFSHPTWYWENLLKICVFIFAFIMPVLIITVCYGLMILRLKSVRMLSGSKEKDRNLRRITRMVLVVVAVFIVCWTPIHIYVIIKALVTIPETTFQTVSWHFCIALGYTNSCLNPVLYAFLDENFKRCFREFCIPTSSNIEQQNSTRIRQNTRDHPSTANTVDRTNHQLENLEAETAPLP

[22] = target: Muscarinic acetylcholine receptor M2 (Homo sapiens, UniProt P08172); assay: Binding affinity to muscarinic M2 receptor
Sequence of Muscarinic acetylcholine receptor M2 (P08172 whole entry): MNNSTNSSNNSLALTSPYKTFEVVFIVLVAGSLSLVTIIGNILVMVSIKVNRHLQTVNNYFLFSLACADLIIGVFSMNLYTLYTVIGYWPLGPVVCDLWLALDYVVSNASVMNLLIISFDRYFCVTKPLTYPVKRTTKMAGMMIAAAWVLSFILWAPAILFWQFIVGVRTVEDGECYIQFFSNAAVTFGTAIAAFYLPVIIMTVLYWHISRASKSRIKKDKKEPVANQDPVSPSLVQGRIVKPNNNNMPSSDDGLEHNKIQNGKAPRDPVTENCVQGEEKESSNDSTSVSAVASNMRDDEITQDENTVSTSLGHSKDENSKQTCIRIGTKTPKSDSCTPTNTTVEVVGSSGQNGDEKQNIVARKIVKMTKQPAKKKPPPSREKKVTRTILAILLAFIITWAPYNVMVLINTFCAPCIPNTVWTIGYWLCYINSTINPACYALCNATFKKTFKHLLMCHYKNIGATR

[23] = target: 5-hydroxytryptamine receptor 1A (Homo sapiens, UniProt P08908); assay: Binding affinity to 5HT1A receptor
[24] = target: 5-hydroxytryptamine receptor 1B (Homo sapiens, UniProt P28222); assay: Binding affinity to 5HT1B receptor
[25] = target: Kappa-type opioid receptor (Homo sapiens, UniProt P41145); assay: Binding affinity to kappa opioid receptor
[26] = target: D(1A) dopamine receptor (Homo sapiens, UniProt P21728); assay: Binding affinity to dopamine D1 receptor
[27] = target: Muscarinic acetylcholine receptor M5 (Homo sapiens, UniProt P08912); assay: Binding affinity to muscarinic M5 receptor
[28] = target: 5-hydroxytryptamine receptor 6 (Homo sapiens, UniProt P50406); assay: Binding affinity to 5HT6 receptor
[29] = target: Delta-type opioid receptor (Homo sapiens, UniProt P41143); assay: Binding affinity to delta opioid receptor
[30] = target: 5-hydroxytryptamine receptor 1D (Homo sapiens, UniProt P28221); assay: Binding affinity to 5HT1D receptor
[31] = target: D(3) dopamine receptor (Homo sapiens, UniProt P35462); assay: Binding affinity to dopamine D3 receptor
Sequence of D(3) dopamine receptor (P35462 whole entry): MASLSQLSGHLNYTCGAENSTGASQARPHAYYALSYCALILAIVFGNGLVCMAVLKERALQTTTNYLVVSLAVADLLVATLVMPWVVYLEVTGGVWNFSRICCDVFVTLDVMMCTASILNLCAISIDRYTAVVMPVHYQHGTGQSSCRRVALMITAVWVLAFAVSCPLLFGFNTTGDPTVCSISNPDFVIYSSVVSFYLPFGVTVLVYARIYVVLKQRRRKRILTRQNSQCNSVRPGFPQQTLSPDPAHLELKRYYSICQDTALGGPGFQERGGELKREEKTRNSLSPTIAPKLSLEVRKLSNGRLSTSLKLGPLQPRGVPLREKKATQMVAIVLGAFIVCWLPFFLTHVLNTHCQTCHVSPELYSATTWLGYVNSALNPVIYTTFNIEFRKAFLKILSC

[32] = target: Histamine H2 receptor (Homo sapiens, UniProt P25021); assay: Binding affinity to histamine H2 receptor
[33] = target: 5-hydroxytryptamine receptor 2B (Homo sapiens, UniProt P41595); assay: Binding affinity to 5HT2B receptor
[34] = target: Histamine H3 receptor (Homo sapiens, UniProt Q9Y5N1); assay: Binding affinity to histamine H3 receptor

T1 sequence (P28223 whole entry): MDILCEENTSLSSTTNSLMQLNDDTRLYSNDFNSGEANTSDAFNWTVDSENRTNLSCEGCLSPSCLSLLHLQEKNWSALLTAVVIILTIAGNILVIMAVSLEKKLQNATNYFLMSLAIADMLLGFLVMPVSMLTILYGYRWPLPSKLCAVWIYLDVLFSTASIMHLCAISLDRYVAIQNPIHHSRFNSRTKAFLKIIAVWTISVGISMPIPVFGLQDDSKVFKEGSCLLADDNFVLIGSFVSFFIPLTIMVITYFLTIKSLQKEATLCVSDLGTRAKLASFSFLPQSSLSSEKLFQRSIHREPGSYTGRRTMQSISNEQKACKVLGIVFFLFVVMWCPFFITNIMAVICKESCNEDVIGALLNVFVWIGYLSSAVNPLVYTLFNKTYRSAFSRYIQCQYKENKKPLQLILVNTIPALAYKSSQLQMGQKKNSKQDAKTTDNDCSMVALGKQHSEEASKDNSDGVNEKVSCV

## CN(C)CCCSc1ccccc1NC(=O)/C=C/c1ccccc1 [CINANSERIN]
[1]
  Ki: 24 nM
[2]
  Ki: 22 nM
[3]
  Ki: 13 nM
[4]
  Ki: 17 nM

## COc1cc(CCNCc2ccccc2OC)c(OC)cc1I
[5]
  Bmax: 2210 fmol/mg
[6]
  Bmax: 480 fmol/mg

## O=C(c1ccc(F)cc1)C1CCN(CCn2c(=O)[nH]c3ccccc3c2=O)CC1
[5]
  Bmax: 3260 fmol/mg
[6]
  Bmax: 890 fmol/mg

## [3H]C([3H])([3H])Oc1cc(I)c(OC)cc1CCNCc1ccccc1OC([3H])([3H])[3H]
[7]
  Ki: > 500 nM
[8]
  Ki: > 500 nM
[5]
  Kd: 0.15 nM
[9]
  Ki: > 500 nM
[10]
  Ki: > 500 nM
[11]
  Ki: > 500 nM
[12]
  Ki: 189 nM
[13]
  Ki: > 500 nM
[14]
  Ki: > 500 nM
[15]
  Ki: > 500 nM
[16]
  Ki: > 500 nM
[17]
  Ki: > 500 nM
[18]
  Ki: 2 nM
[19]
  Ki: > 500 nM
[20]
  Ki: > 500 nM
[21]
  Ki: 82 nM
[22]
  Ki: > 500 nM
[23]
  Ki: > 500 nM
[24]
  Ki: > 500 nM
[25]
  Ki: 288 nM
[26]
  Ki: > 500 nM
[27]
  Ki: > 500 nM
[28]
  Ki: 73 nM
[29]
  Ki: > 500 nM
[30]
  Ki: > 500 nM
[6]
  Kd: 0.097 nM
[31]
  Ki: > 500 nM
[32]
  Ki: > 500 nM
[33]
  Ki: 231 nM
[34]
  Ki: > 500 nM
